Test results from publication PMC3790647 (Clinical cancer research : an official journal of the …, 2013).
Marks after values point to notes of the source that are not given here.

Columns and labels:
[1] = test system: patients with advanced solid tumors; experiment: Safety and tolerability, first-in-human dose escalation; format: in vivo
How it was run: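 Open-label 3+3 escalation: oral once-daily dosing on days 1–5 every 14 days at 100, 200, 400, 600 and 800 mg, with 3–6 patients per level and 4 cycles. Adverse events were graded by NCI-CTC-AE v3.0 from first dose to 30 days after last dose. DLTs were assessed over the first 14 days. Evaluable patients had five consecutive doses plus safety evaluations over nine days.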

[2] = test system: multiple myeloma cells; conditions: cited from earlier work
[3] = Plasma pharmacokinetics of resminostat in patients; format: in vivo, human; conditions: for half-life / AUC / AUC(0-inf) / Tmax / Cmax: human, plasma
How it was run: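 Oral capsules (100–800 mg) were taken once daily within 30 min after a light meal with 240 ml water, with a 1 h post-dose fast on PK days. Day 1 blood was drawn pre-dose to 24 h (15 min–10 h series plus 24 h); days 5 and 47, pre-dose to 8 h. Samples (2 ml EDTA) were kept on ice, spun 10 min at 2700 × g at 4°C, and plasma stored at −80°C. Analysis used validated HPLC-MS/MS and non-compartmental (extravascular) analysis, with AUC0-∞, Cmax and t½ log-transformed.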

[4] = test system: relapsed/refractory Hodgkin lymphoma; conditions: cited from earlier work
[5] = test system: HeLa cells; conditions: ref Investigator’s Brochure, version 5, 2010; cited from earlier work
[6] = first 4 treatment cycles, 68 cycles

CN(C)Cc1ccc(S(=O)(=O)n2ccc(/C=C/C(=O)NO)c2)cc1 [resminostat]
Hyponatremia, patients ([1]; all grades, N=19): 58% | Lymphopenia, patients ([1]; all grades, N=19): 89% | Neutropenia, patients ([1]; all grades, N=19): 21% | Grade 1-2 dysgeusia, patients ([1]; all patients (N=19)): 21% | Patients with SAEs unrelated to treatment ([1]; all patients (N=19)): 37% | Patients with treatment-related SAE ([1]; all patients (N=19)): 11% | Treatment-related anorexia, irrespective of grade, patients ([1]; all patients (N=19)): 26% | Treatment-related fatigue, irrespective of grade, patients ([1]; all patients (N=19)): 42% | Treatment-related nausea, irrespective of grade, patients ([1]; all patients (N=19)): 68% | Treatment-related vomiting, irrespective of grade, patients ([1]; all patients (N=19)): 37% | Number of treatment-related serious adverse events (SAE) ([1]; all patients (N=19), both patients in 800 mg cohort): 3 | Anorexia, irrespective of causality and grade, share of administered cycles [1, 6]: 31% | Fatigue, irrespective of causality and grade, share of administered cycles [1, 6]: 40% | Grade 3 fatigue, number of treatment cycles [1, 6]: 3 treatment cycles | Nausea, irrespective of causality and grade, share of administered cycles [1, 6]: 60% | Hypokalemia, patients ([1]; grade 1, N=19): 47% | Hyponatremia, patients ([1]; grade 1, N=19): 47% | Leukopenia, patients ([1]; grade 1-2, N=19): 37% | Thrombocytopenia, patients ([1]; grade 1-2, N=19): 37% | Anemia regardless of causality, patients ([1]; grade 2, N=19): 47% | Lymphopenia, patients ([1]; grade 2, N=19): 42% | Anemia regardless of causality, patients ([1]; grade 3, N=19): 11% | GGT elevation, patients ([1]; grade 3, N=19): 11% | Hypokalemia, patients ([1]; grade 3, N=19): 11% | Hyponatremia, patients ([1]; grade 3, N=19): 11% | Lymphopenia, patients ([1]; grade 3, N=19): 21% | Maximum tolerated dose (MTD) ([1]; once-daily days 1-5 every 14 days, up to 800 mg): not reached | Recommended phase II dose (RP2D) ([1]; orally once-daily on days 1-5 every 14 days): 600 mg | Apoptosis signalling (Bim, Bax, Caspases 3, 8 and 9 up; Bcl-xL down) [2]: pro-apoptotic signals were seen | Change in AUC and Cmax between treatment days 1 and 5 ([3]; all studied dose levels): no significant change | Time at which peak plasma concentration Cmax was attained, median value ([3]; day 1, single dosing, all doses): 2 h | Clearance ([3]; day 1, single oral administration, 100 mg, N=3, geometric mean (68% range), free-base): 80900 (51600, 127000) mL/h | Clearance ([3]; day 1, single oral administration, 200 mg, N=3, geometric mean (68% range), free-base): 53800 (45000, 64300) mL/h | Clearance ([3]; day 1, single oral administration, 400 mg, N=3, geometric mean (68% range), free-base): 52500 (50600, 54400) mL/h | Clearance ([3]; day 1, single oral administration, 600 mg, N=3, geometric mean (68% range), free-base): 41400 (32200, 53300) mL/h | Clearance ([3]; day 1, single oral administration, 800 mg, N=7, geometric mean (68% range), free-base): 37700 (29500, 48200) mL/h | Clearance ([3]; day 5, multiple oral administration, 100 mg, N=3, geometric mean (68% range), free-base): 75100 (51000, 110000) mL/h | Clearance ([3]; day 5, multiple oral administration, 200 mg, N=3, geometric mean (68% range), free-base): 59500 (45500, 77800) mL/h | Clearance ([3]; day 5, multiple oral administration, 400 mg, N=3, geometric mean (68% range), free-base): 49300 (39900, 61000) mL/h | Clearance ([3]; day 5, multiple oral administration, 600 mg, n = 2, geometric mean (68% range), free-base): 31100 (27100, 35600)^b mL/h | Clearance ([3]; day 5, multiple oral administration, 800 mg, N=6, geometric mean (68% range), free-base): 41200 (29900, 56800) mL/h | half-life ([3]; oral, Terminal plasma elimination half-life, range, day 1, all doses): 2.35 to 4.41 h | AUC ([3]; po, 100 mg): 1330 ng·h/mL | AUC(0-inf) ([3]; po, 100 mg): 1240 ng·h/mL | Tmax ([3]; po, 100 mg): 2 h | Cmax ([3]; po, 100 mg, day 1, single oral administration, 100 mg, N=3, geometric mean (68% range), free-base): 487 ng/mL | Cmax ([3]; po, 100 mg, day 5, multiple oral administration, 100 mg, N=3, geometric mean (68% range), free-base): 373 ng/mL | half-life ([3]; po, 100 mg, Half-life, day 1, single oral administration, 100 mg, N=3, geometric mean (68% range), free-base): 3.77 h | AUC ([3]; po, 200 mg): 3360 ng·h/mL | AUC(0-inf) ([3]; po, 200 mg): 3720 ng·h/mL | Tmax ([3]; po, 200 mg): 2 h | Cmax ([3]; po, 200 mg, day 1, single oral administration, 200 mg, N=3, geometric mean (68% range), free-base): 1470 ng/mL | Cmax ([3]; po, 200 mg, day 5, multiple oral administration, 200 mg, N=3, geometric mean (68% range), free-base): 1060 ng/mL | half-life ([3]; po, 200 mg, Half-life, day 1, single oral administration, 200 mg, N=3, geometric mean (68% range), free-base): 3.12 h | AUC ([3]; po, 400 mg): 8110 ng·h/mL | AUC(0-inf) ([3]; po, 400 mg): 7630 ng·h/mL | Tmax ([3]; po, 400 mg): 2.5 h | Cmax ([3]; po, 400 mg, day 1, single oral administration, 400 mg, N=3, geometric mean (68% range), free-base): 2160 ng/mL | Cmax ([3]; po, 400 mg, day 5, multiple oral administration, 400 mg, N=3, geometric mean (68% range), free-base): 2270 ng/mL | half-life ([3]; po, 400 mg, Half-life, day 1, single oral administration, 400 mg, N=3, geometric mean (68% range), free-base): 3.44 h | AUC ([3]; po, 600 mg): 19300 ng·h/mL | AUC(0-inf) ([3]; po, 600 mg): 14500 ng·h/mL | Tmax ([3]; po, 600 mg): 2.5 h | Cmax ([3]; po, 600 mg, day 1, single oral administration, 600 mg, N=3, geometric mean (68% range), free-base): 4100 ng/mL | Cmax ([3]; po, 600 mg, day 5, multiple oral administration, 600 mg, N=3, geometric mean (68% range), free-base): 3000 ng/mL | half-life ([3]; po, 600 mg, Half-life, day 1, single oral administration, 600 mg, N=3, geometric mean (68% range), free-base): 2.84 h | AUC ([3]; po, 800 mg): 19400 ng·h/mL | AUC(0-inf) ([3]; po, 800 mg): 21200 ng·h/mL | Tmax ([3]; po, 800 mg): 1.75 h | Cmax ([3]; po, 800 mg, day 1, single oral administration, 800 mg, N=7, geometric mean (68% range), free-base): 4970 ng/mL | Cmax ([3]; po, 800 mg, day 5, multiple oral administration, 800 mg, N=6, geometric mean (68% range), free-base): 4510 ng/mL | half-life ([3]; po, 800 mg, Half-life, day 1, single oral administration, 800 mg, N=7, geometric mean (68% range), free-base): 2.81 h | Oral bioavailability (judged from plasma exposure) ([3]; patients, oral capsules): good oral bioavailability | Objective response rate (Cheson criteria, independent central review, interim analysis) ([4]; 11 of 33 evaluable patients): 33% | Clinical benefit rate ([4]; 18 of 33 patients): 55% | Induction of histone H3 hyperacetylation and endogenous p21waf1 [5]: dose-dependent induction
